# From PubChem BioAssay AID588745 (Vanderbilt Specialized Chemistry Center, 2011)
# The source made the active and inactive calls.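 How the source made its calls: active means compounds whose response rose with dose, given a half-maximal potency and peak effect versus acetylcholine; inactive means the rest.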
# Target: Muscarinic acetylcholine receptor M3 (Homo sapiens) (UniProt P20309)
# Test: potentiation of ACh at human M3 – CHO cells, calcium fluorescence, counter-screen, dose response (AID 588745)
# Details: CHO hM3 cells, Fluo-4 calcium fluorescence, PAM mode; series mostly up to 30 µM
# How it was run: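 Assay system: human M3 CHO cells. Incubation: compound 144 s before EC20 ACh, EC80 ACh 86 s later, 37 °C. Detection: Fluo-4 calcium fluorescence. Benchmarks: wells with maximal 1 mM acetylcholine for normalization.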
row,Compound,outcome
1,Cc1nc2sc(C(=O)NCCc3ccncc3)c(N)c2c(C)c1Cl,inactive
2,Cc1nc2sc(C(=O)NCc3ccccc3)c(N)c2c(C)c1Cl,inactive
3,Cc1nc2sc(C(=O)NCc3nccs3)c(N)c2c(C)c1Cl,inactive
4,Cc1nc2sc(C(=O)NCc3cccnc3)c(N)c2c(C)c1Cl,inactive
5,Cc1nc2sc(C(=O)NC3CC3)c(N)c2c(C)c1Cl,inactive
6,Cc1nc2sc(C(=O)NCc3cccc(F)c3F)c(N)c2c(C)c1Cl,inactive
7,Cc1nc2sc(C(=O)NCc3ccc4c(c3)OCO4)c(N)c2c(C)c1Cl,inactive
8,Cc1nc2sc(C(=O)NCc3ccncn3)c(N)c2c(C)c1Cl,inactive
9,Cc1nc2sc(C(=O)NCc3ccncc3)c(N)c2c(C)c1Cl,inactive
